Measurements: ChEMBL document CHEMBL2375313, “Synthesis, in vitro antitumor evaluation and DNA-binding study of novel tetrahydroquinolines and some derived tricyclic and tetracyclic ring systems” (Eur J Med Chem, 2013)

Experiments:
Type in all cases: functional
[1] = test system: A549; assay: Cytotoxicity against human A549 cells assessed as growth inhibition at 10 uM after 48 hrs by sulphorhodamine B assay; conditions: A549, 48 h, read-out: GI
In short: (§1)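 NCI-60 one-dose screen per the NCI Drug Evaluation Branch protocol. Cells given a single 10 µM concentration with 48 h continuous exposure. Growth estimated by sulphorhodamine B protein assay. Result expressed as percentage growth inhibition relative to untreated growth.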

[2] = test system: U-251; assay: Cytotoxicity against human U251 cells assessed as growth inhibition at 10 uM after 48 hrs by sulphorhodamine B assay; conditions: U-251, 48 h, read-out: GI; in short: as §1
[3] = test system: SK-MEL-2; assay: Cytotoxicity against human SK-MEL-2 cells assessed as growth inhibition at 10 uM after 48 hrs by sulphorhodamine B assay; conditions: SK-MEL-2, 48 h, read-out: GI; in short: as §1
[4] = test system: RXF 393; assay: Cytotoxicity against human RXF393 cells assessed as growth inhibition at 10 uM after 48 hrs by sulphorhodamine B assay; conditions: RXF 393, 48 h, read-out: GI; in short: as §1
[5] = test system: K562; assay: Cytotoxicity against human K562 cells assessed as growth inhibition at 10 uM after 48 hrs by sulphorhodamine B assay; conditions: K562, 48 h, read-out: GI; in short: as §1
[6] = test system: MCF7; assay: Cytotoxicity against human MCF7 cells assessed as growth inhibition at 10 uM after 48 hrs by sulphorhodamine B assay; conditions: MCF7, 48 h, read-out: GI; in short: as §1
[7] = test system: SNB-75; assay: Cytotoxicity against human SNB75 cells assessed as growth inhibition at 10 uM after 48 hrs by sulphorhodamine B assay; conditions: SNB-75, 48 h, read-out: GI; in short: as §1
[8] = test system: A498; assay: Cytotoxicity against human A498 cells assessed as growth inhibition at 10 uM after 48 hrs by sulphorhodamine B assay; conditions: A498, 48 h, read-out: GI; in short: as §1
[9] = test system: OVCAR-5; assay: Cytotoxicity against human OVCAR5 cells assessed as growth inhibition at 10 uM after 48 hrs by sulphorhodamine B assay; conditions: OVCAR-5, 48 h, read-out: GI; in short: as §1
[10] = test system: HT-29; assay: Cytotoxicity against human HT-29 cells assessed as growth inhibition at 10 uM after 48 hrs by sulphorhodamine B assay; conditions: HT-29, 48 h, read-out: GI; in short: as §1
[11] = test system: PC-3; assay: Cytotoxicity against human PC3 cells assessed as growth inhibition at 10 uM after 48 hrs by sulphorhodamine B assay; conditions: PC-3, 48 h, read-out: GI; in short: as §1
[12] = test system: NCI/ADR-RES; assay: Cytotoxicity against human NCI/ADR-RES cells assessed as growth inhibition at 10 uM after 48 hrs by sulphorhodamine B assay; conditions: read-out: GI; in short: as §1
[13] = test system: NCI-H522; assay: Cytotoxicity against human NCI-H522 cells assessed as growth inhibition at 10 uM after 48 hrs by sulphorhodamine B assay; conditions: NCI-H522, 48 h, read-out: GI; in short: as §1
[14] = test system: LOX IMVI; assay: Cytotoxicity against human LOXIMVI cells assessed as growth inhibition at 10 uM after 48 hrs by sulphorhodamine B assay; conditions: read-out: GI; in short: as §1
[15] = test system: SNB-19; assay: Cytotoxicity against human SNB19 cells assessed as growth inhibition at 10 uM after 48 hrs by sulphorhodamine B assay; conditions: SNB-19, 48 h, read-out: GI; in short: as §1
[16] = test system: SK-MEL-5; assay: Cytotoxicity against human SK-MEL-5 cells assessed as growth inhibition at 10 uM after 48 hrs by sulphorhodamine B assay; conditions: SK-MEL-5, 48 h, read-out: GI; in short: as §1
[17] = test system: MOLT-4; assay: Cytotoxicity against human MOLT4 cells assessed as growth inhibition at 10 uM after 48 hrs by sulphorhodamine B assay; conditions: MOLT-4, 48 h, read-out: GI; in short: as §1
[18] = test system: HCT-116; assay: Cytotoxicity against human HCT116 cells assessed as growth inhibition at 10 uM after 48 hrs by sulphorhodamine B assay; conditions: HCT-116, 48 h, read-out: GI; in short: as §1
[19] = test system: SK-OV-3; assay: Cytotoxicity against human SKOV3 cells assessed as growth inhibition at 10 uM after 48 hrs by sulphorhodamine B assay; conditions: SK-OV-3, 48 h, read-out: GI; in short: as §1
[20] = Cytotoxicity against human EKVX cells assessed as growth inhibition at 10 uM after 48 hrs by sulphorhodamine B assay; conditions: read-out: GI; in short: as §1
[21] = test system: OVCAR-4; assay: Cytotoxicity against human OVCAR4 cells assessed as growth inhibition at 10 uM after 48 hrs by sulphorhodamine B assay; conditions: OVCAR-4, 48 h, read-out: GI; in short: as §1
[22] = test system: MDA-MB-468; assay: Cytotoxicity against human MDA-MB-468 cells assessed as growth inhibition at 10 uM after 48 hrs by sulphorhodamine B assay; conditions: MDA-MB-468, 48 h, read-out: GI; in short: as §1
[23] = test system: RPMI-8226; assay: Cytotoxicity against human RPMI8226 cells assessed as growth inhibition at 10 uM after 48 hrs by sulphorhodamine B assay; conditions: RPMI-8226, 48 h, read-out: GI; in short: as §1
[24] = test system: ACHN; assay: Cytotoxicity against human ACHN cells assessed as growth inhibition at 10 uM after 48 hrs by sulphorhodamine B assay; conditions: read-out: GI; in short: as §1
[25] = test system: SF-268; assay: Cytotoxicity against human SF268 cells assessed as growth inhibition at 10 uM after 48 hrs by sulphorhodamine B assay; conditions: SF-268, 48 h, read-out: GI; in short: as §1
[26] = test system: IGROV-1; assay: Cytotoxicity against human IGROV1 cells assessed as growth inhibition at 10 uM after 48 hrs by sulphorhodamine B assay; conditions: IGROV-1, 48 h, read-out: GI; in short: as §1
[27] = test system: CCRF-CEM; assay: Cytotoxicity against human CCRF-CEM cells assessed as growth inhibition at 10 uM after 48 hrs by sulphorhodamine B assay; conditions: read-out: GI; in short: as §1
[28] = test system: SF-295; assay: Cytotoxicity against human SF295 cells assessed as growth inhibition at 10 uM after 48 hrs by sulphorhodamine B assay; conditions: SF-295, 48 h, read-out: GI; in short: as §1
[29] = test system: MDA-MB-435; assay: Cytotoxicity against human MDA-MB-435 cells assessed as growth inhibition at 10 uM after 48 hrs by sulphorhodamine B assay; conditions: MDA-MB-435, 48 h, read-out: GI; in short: as §1
[30] = test system: UO-31; assay: Cytotoxicity against human UO31 cells assessed as growth inhibition at 10 uM after 48 hrs by sulphorhodamine B assay; conditions: UO-31, 48 h, read-out: GI; in short: as §1
[31] = test system: HL-60(TB); assay: Cytotoxicity against human HL-60(TB) cells assessed as growth inhibition at 10 uM after 48 hrs by sulphorhodamine B assay; conditions: HL-60, 48 h, read-out: GI
In short: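 NCI-60 one-dose primary screen run to the Drug Evaluation Branch protocol. Cells are exposed to a single 10 µM concentration for 48 h continuously, and growth is read by SRB protein assay. Data are reported as percent growth of treated cells, expressed as % growth inhibition.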

[32] = test system: T47D; assay: Cytotoxicity against human T47D cells assessed as growth inhibition at 10 uM after 48 hrs by sulphorhodamine B assay; conditions: read-out: GI; in short: as §1
[33] = test system: HOP-92; assay: Cytotoxicity against human HOP92 cells assessed as growth inhibition at 10 uM after 48 hrs by sulphorhodamine B assay; conditions: HOP-92, 48 h, read-out: GI; in short: as §1
[34] = test system: UACC-62; assay: Cytotoxicity against human UACC62 cells assessed as growth inhibition at 10 uM after 48 hrs by sulphorhodamine B assay; conditions: UACC-62, 48 h, read-out: GI; in short: as §1
[35] = test system: CAKI-1; assay: Cytotoxicity against human Caki1 cells assessed as growth inhibition at 10 uM after 48 hrs by sulphorhodamine B assay; conditions: CAKI-1, 48 h, read-out: GI; in short: as §1
[36] = test system: NCI-H23; assay: Cytotoxicity against human NCI-H23 cells assessed as growth inhibition at 10 uM after 48 hrs by sulphorhodamine B assay; conditions: NCI-H23, 48 h, read-out: GI; in short: as §1
[37] = test system: HCT-15; assay: Cytotoxicity against human HCT15 cells assessed as growth inhibition at 10 uM after 48 hrs by sulphorhodamine B assay; conditions: HCT-15, 48 h, read-out: GI; in short: as §1
[38] = test system: DU-145; assay: Cytotoxicity against human DU145 cells assessed as growth inhibition at 10 uM after 48 hrs by sulphorhodamine B assay; conditions: DU-145, 48 h, read-out: GI; in short: as §1
[39] = test system: SR; assay: Cytotoxicity against human SR cells assessed as growth inhibition at 10 uM after 48 hrs by sulphorhodamine B assay; conditions: read-out: GI; in short: as §1
[40] = test system: M14; assay: Cytotoxicity against human M14 cells assessed as growth inhibition at 10 uM after 48 hrs by sulphorhodamine B assay; conditions: M14, 48 h, read-out: GI; in short: as §1
[41] = test system: Hs-578T; assay: Cytotoxicity against human Hs578T cells assessed as growth inhibition at 10 uM after 48 hrs by sulphorhodamine B assay; conditions: read-out: GI; in short: as §1

Measured: inhibition of growth at 10 µM

COc1ccc(-c2c3c(nc4ncn5ncnc5c24)C(C)CCC3)cc1 (stereo unspecified)
17.8%: [39]
18.3%: [34]
13%: [11]
10.6%: [26]
15%: [14]
31%: [23]
13.5%: [8]
19%: [17]
< 10%: [1] | [2] | [3] | [4] | [5] | [6] | [7] | [9] | [10] | [12] | [13] | [15] | [16] | [18] | [19] | [20] | [21] | [22] | [24] | [25] | [27] | [28] | [29] | [30] | [31] | [32] | [33] | [35] | [36] | [37] | [38] | [40] | [41]

COc1ccc(-c2c3c(nc4ncn(N)c(=N)c24)C(C)CCC3)cc1 (stereo unspecified)
25%: [37]
20%: [21]
10%: [35]
14.4%: [36]
22.3%: [18]
21.5%: [20]
24%: [34]
< 10%: [1] | [4] | [5] | [6] | [8] | [9] | [10] | [11] | [12] | [14] | [15] | [16] | [17] | [19] | [22] | [23] | [25] | [26] | [27] | [28] | [30] | [31] | [38] | [39] | [40] | [41]
26%: [13]
14.5%: [24]
14.3%: [7]
11%: [3]
18.1%: [32]
16.7%: [2]
19%: [29]
